Screens as filed in PubChem BioAssay.
The list is not random: actives were taken first. Their share in the collection is about 3.7%.
KCNQ1 block: inhibitors of human KCNQ1 potassium channel; CHO-K1 KCNQ1, FluxOR thallium flux fluorescence; hits give high values; AID 2642; hit rate 1.3% among 310,000; P51787; B-score at 10 µM;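 active means compounds whose thallium flux B-score, printed positive for inhibition, exceeds three library SD while starting fluorescence stays within three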;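 further: channel opened by potassium depolarization with thallium stimulus after 20 min compound exposure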
hERG rescue: hERG (human) protection from proarrhythmic block. Q12809. CHO-hERG, FluxOR thallium flux, dofetilide IC70 present. activation (rescue from dofetilide block), less the hit threshold, % at 10 µM. hit rate 0.51% among 310,000. AID 1511;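 active means activation above the mean of controls blocked by dofetilide plus 5 SD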;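 further: thallium influx through hERG after potassium depolarization seen as dye fluorescence rise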
Target sequence (Q12809 whole entry, looked up): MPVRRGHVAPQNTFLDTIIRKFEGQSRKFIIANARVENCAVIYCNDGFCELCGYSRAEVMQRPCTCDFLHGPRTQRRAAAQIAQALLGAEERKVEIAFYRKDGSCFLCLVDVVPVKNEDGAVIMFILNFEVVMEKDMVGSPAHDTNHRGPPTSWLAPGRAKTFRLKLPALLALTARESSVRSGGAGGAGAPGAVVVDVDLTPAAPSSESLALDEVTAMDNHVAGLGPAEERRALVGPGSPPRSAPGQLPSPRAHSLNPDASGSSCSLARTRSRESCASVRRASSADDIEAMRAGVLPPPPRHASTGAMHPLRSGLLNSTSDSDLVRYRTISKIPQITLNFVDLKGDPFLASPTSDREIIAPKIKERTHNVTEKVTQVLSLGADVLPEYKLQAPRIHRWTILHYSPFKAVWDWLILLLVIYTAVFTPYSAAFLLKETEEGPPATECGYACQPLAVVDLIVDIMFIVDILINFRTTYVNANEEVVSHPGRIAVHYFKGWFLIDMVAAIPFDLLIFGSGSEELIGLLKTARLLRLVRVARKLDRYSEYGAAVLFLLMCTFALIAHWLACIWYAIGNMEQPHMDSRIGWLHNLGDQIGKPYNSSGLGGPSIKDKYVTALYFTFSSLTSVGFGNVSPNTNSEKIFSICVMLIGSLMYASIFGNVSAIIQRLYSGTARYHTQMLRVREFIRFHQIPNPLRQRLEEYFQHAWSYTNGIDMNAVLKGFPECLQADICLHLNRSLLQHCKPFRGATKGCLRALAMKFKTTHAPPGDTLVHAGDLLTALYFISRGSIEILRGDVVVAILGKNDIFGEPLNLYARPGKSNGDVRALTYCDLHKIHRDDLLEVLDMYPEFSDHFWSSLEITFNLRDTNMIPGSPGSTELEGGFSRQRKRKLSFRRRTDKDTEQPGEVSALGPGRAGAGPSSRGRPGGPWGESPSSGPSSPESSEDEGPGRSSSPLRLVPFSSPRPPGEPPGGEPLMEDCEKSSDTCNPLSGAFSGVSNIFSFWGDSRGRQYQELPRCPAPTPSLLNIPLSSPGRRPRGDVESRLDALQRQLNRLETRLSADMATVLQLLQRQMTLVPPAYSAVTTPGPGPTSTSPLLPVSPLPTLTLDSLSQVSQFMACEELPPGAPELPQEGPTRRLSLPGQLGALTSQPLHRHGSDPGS
KCNK3 inh: human KCNK3 channel inhibition, primary screen. CHO-KCNK3 thallium flux, FluxOR fluorescence; hits give low values. hit rate 0.84% among 340,000. B-score at 10 µM;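 active means B-score under library mean minus 4 SD, starting fluorescence ratio at most library mean plus 5 SD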;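 further: more negative B-score means stronger inhibition of thallium flux through KCNK3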
KCNQ1 act: potentiators or activators of human KCNQ1 potassium channel; B-score at 10 µM; CHO-K1 KCNQ1, thallium flux FluxOR fluorescence; hits give high values; AID 2648; P51787; hit rate 0.35% among 310,000;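 active means fluorescence ratio B-score, a plate-corrected score, at least three library SD, with initial intensity B-score within 5 SD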
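Assay system: CHO-K1 cells stably expressing KCNQ1. Medium: assay buffer for compound exposure, DMSO matched across wells. Timing: 37 °C overnight plating, 90-min dark dye load, 20-min compound pretreatment. Signal: kinetic FluxOR fluorescence, 10 s baseline plus 110 s post-stimulus.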
KCNK9 block: human KCNK9 channel inhibition | HEK293 KCNK9, FluxOR thallium flux fluorescence; hits give low values | AID 488922 | Q9NPC2 | hit rate 1.2% among 310,000 | B-score at 10 µM;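 active means ratio B-score over 3 SD below the library mean, with starting fluorescence within 5 SD of its mean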;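 further: negative B-score means less thallium flux so channel inhibition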
Kir21 block: inhibitors of mouse Kir2.1 inward-rectifier potassium channel; B-score at 10 µM; P35561; HEK293-Kir2.1, FluxOR thallium flux fluorescence; hits give low values; hit rate 0.85% among 310,000; AID 1672;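 active means fluorescence ratio B-score at or below minus 3 SD of library scores, with starting-brightness B-score within 2 SD, cut at about -4.2 in these data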;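 further: channel flux triggered by added potassium and thallium sulfate stimulus; B-score of peak minus minimum fluorescence over baseline after thallium stimulus; more negative B-score means stronger Kir2.1 block with less thallium influx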
KCNK9 inh conf: confirmation of human KCNK9 potassium channel inhibitors. hit rate 43% among 4,900. AID 492992. shares compounds with KCNK9 block. HEK293 KCNK9 cells, FluxOR thallium flux fluorescence. inhibition, % at 10 µM;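 active means thallium signal inhibited by more than 5 SD of the compound-free buffer control wells, on both duplicate plates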;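 further: 0% = assay buffer control wells without compound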
Kir21 sel: tests whether KCNK9 modulators also affect mouse Kir2.1 | Kir2.1 cells, FluxOR thallium flux fluorescence | shares compounds with KCNK9 block | inhibition, % at 10 µM | AID 492993 | hit rate 4% among 4,900;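 active means thallium signal drop more than 5 SD beyond the mean of the no-compound control wells, seen in both duplicate plates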;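 further: signal is fluorescence rise after thallium addition divided by baseline fluorescence; plate controls were assay buffer only for no effect and full block by chlorpromazine control for full effect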
KCNK9 uninduced: non-induced cell nonspecific activity of KCNK9 modulators | shares compounds with KCNK9 block | non-induced KCNK9-HEK293, FluxOR thallium flux | inhibition, % at 10 µM | hit rate 40% among 4,900;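 active means thallium signal drop beyond 5 SD of the untreated control mean, on both duplicate plates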;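 further: plate controls were buffer only IC0 wells for no effect and SID17386958 at its maximal inhibitory level for full effect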
* = called active by the depositor; i = inactive; · = not tested or not shown.

SMILES	KCNQ1 block	hERG rescue	KCNK3 inh	KCNQ1 act	KCNK9 block	Kir21 block	KCNK9 inh conf	Kir21 sel	KCNK9 uninduced
O=C(O)c1cc(-c2ccc(-c3c(-c4ccc5c(c4)OCO5)noc3-c3ccsc3)cc2)nc2ccccc12	i	-14	i	i	i	1.7	·	·	·
CNC(=O)/C(C#N)=C/c1c(N2CCN(c3cccc(Cl)c3)CC2)nc2c(C)cccn2c1=O	i	-5	i	i	i	0.39	·	·	·
O=C(Cc1cccs1)Nc1ccc(-c2nnc(-c3ccccc3)o2)cc1	i	-1	i	i	i	0	·	·	·
COc1ccc(CN2C(=O)CSCC2=O)cc1OC	i	-6	i	i	i	0.25	·	·	·
CCCCN(Cc1cc2cc(C)ccc2[nH]c1=O)C(=O)c1ccccn1	i	-16	i	i	i	1.3	·	·	·
O=C(Nc1ccc2oc(-c3cccnc3)nc2c1)c1ccc(Br)o1	i	-6	i	i	i	0.28	·	·	·
COc1ccccc1CC(=O)c1ccc(OCc2ccccc2)cc1	i	-15	i	i	i	-0.76	i	i	i
CCCN1C(=O)/C(=C\c2ccncc2)SC1=Nc1ccccc1	i	-12	i	i	i	0.58	i	i	i
N=C1SCC(=O)N1c1ncc(Cc2ccc(F)cc2)s1	i	-10	i	i	i	1.7	·	·	·
CCOC(=O)Nc1ccc2c(COC(=O)C(NS(=O)(=O)c3ccc(Cl)cc3)C(C)O)cc(=O)oc2c1 (stereo unspecified)	·	·	i	·	·	·	·	·	·
Cc1ccc(C)c2nc3sc(C(=O)N4CCCc5ccccc54)c(N)c3cc12	i	-21	i	i	-9.1*	-1.3	39%*	i	73%*
Clc1cccc(Cl)c1CSc1nnc(/C=C/c2ccccc2)o1	i	-11	i	i	i	-2.1	i	i	29%*
O=S(=O)(c1ccccc1)N1CCN(Cc2ccc(Cl)cc2)CC1	i	-16	i	i	i	1.3	i	i	i
Oc1ccccc1C1=Nc2ccccc2N=C(c2cccs2)C1	i	-24	i	i	-10*	0.05	42%*	i	34%*
CCN(CC)c1nc(C(N)=O)cc(-c2ccccc2)n1	i	-8	i	i	-8.5*	-0.01	i	i	i
CN(C)c1ccc2c(c1)Sc1cc(N(C)C)ccc1N2C(=O)c1ccccc1	6*	-4	i	i	i	0.58	i	i	i
Cc1c(C(=O)Nc2ccc3c(c2)OCCO3)sc2ncnc(N3CCCCC3C)c12 (stereo unspecified)	i	-16	i	i	i	0.73	·	·	·
CCCC(=O)NC(Nc1cc(C(F)(F)F)ccc1Cl)C(Cl)(Cl)Cl (stereo unspecified)	i	-14	i	i	i	-2.3	·	·	·
CC(=O)c1ccc(OCCCC(=O)Nc2ccc(C)c(S(=O)(=O)N3CCCCC3)c2)cc1	·	·	i	·	·	·	·	·	·
COc1cc(C)c(C(=O)Oc2cc(C)c(C(=O)O)c(O)c2C)c(O)c1C(=O)O	i	-3	i	i	i	-1.1	·	·	·
CC(=O)Nc1ccc(NC(=O)CSc2nnc(-c3cccnc3)o2)cc1	i	-9	i	i	i	0.12	·	·	·
CCCN=C1N/C(=C\c2ccco2)C(=O)N1c1ccccc1	i	-4	i	i	i	-0.34	·	·	·
CCN1C(=O)[C@H]2[C@@H](c3ccc(OC)cc3)N3C(=O)CN(CC4CC4)C(=O)[C@@]3(C)[C@H]2C1=O	i	-1	i	i	i	0.02	·	·	·
CN(Cc1nc2ccccc2c(=O)[nH]1)Cc1nc2ccsc2c(=O)[nH]1	i	-11	i	i	i	-0.03	·	·	·
Cc1cc(C)c2nc(N(CCN(C)C)C(=O)c3ccc4ccccc4c3)sc2c1	i	-11	i	i	i	1.3	i	i	i
SMILES	KCNQ1 block	hERG rescue	KCNK3 inh	KCNQ1 act	KCNK9 block	Kir21 block	KCNK9 inh conf	Kir21 sel	KCNK9 uninduced
CN1C(=O)c2cccc3c(Cl)ccc(c23)C1=O	i	-9	i	i	i	-1.4	·	·	·
CCN(C(=S)Nc1ccc(Oc2ccccc2)cc1)c1ccccc1	i	-8	i	i	i	1.1	i	i	i
Cc1ccc(/C=C/C(O)=C2/C(=O)N(C)C3(C)CC2c2ccccc2O3)cc1 (stereo unspecified)	i	-10	i	i	-8.3*	2	52%*	i	42%*
Cc1cc(C)c(NC(=O)COC(=O)/C=C/c2cccs2)c(C)c1	i	-6	i	i	i	-0.13	·	·	·
CCc1ccc2nc(SCC(=O)NCC3CCCO3)c(C#N)cc2c1 (stereo unspecified)	i	-4	i	i	i	0.15	i	i	i
COc1ccc(NC2CCCN(C(=O)c3cccs3)C2)cc1 (stereo unspecified)	i	-2	i	i	i	-1.1	i	i	i
COc1ccc(CNC(=O)Cn2nnc3ccccc3c2=O)cc1	i	-13	i	i	i	0.29	·	·	·
COCCn1c(C)cc(C(=O)CSc2nc(C)cc(C)c2C#N)c1C	i	-4	i	i	i	0.51	·	·	·
COc1ccc(NC(=S)NCc2ccco2)cc1	i	0	i	i	i	0.65	·	·	·
O=S(=O)(Cc1cc(Oc2ccccc2)nc(-c2ccccc2)n1)c1ccccc1	i	-8	i	i	i	1.4	·	·	·
CC(C)S(=O)(=O)c1nsc2nc(=O)c(/C=C3\C=Nc4ccccc43)c(N)n12	i	-22	i	i	i	0.38	i	i	i
CCOc1ccccc1C(=O)N1CCN(C(c2ccccc2)c2ccccc2)CC1	i	-12	i	i	-8.4*	-0.02	i	i	26%*
O=C(CSc1nc2c(cnn2-c2ccccc2)c(=O)[nH]1)N1N=C(c2cccs2)CC1c1ccc(F)cc1 (stereo unspecified)	i	-26	i	i	-14*	2	i	i	i
